Screening data as filed in PubChem BioAssay.
Compounds with a hit are over-represented: about 3.1% of the library has one in this group of screens.
KCNK3 inh: human KCNK3 channel inhibition, primary screen; AID 602410; B-score at 10 µM; CHO-KCNK3 thallium flux, FluxOR fluorescence; active compounds read low; O14649; 0.84% of 340,000 active;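 active means B-score under library mean minus 4 SD, starting fluorescence ratio at most library mean plus 5 SD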;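 further: more negative B-score means stronger inhibition of thallium flux through KCNK3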
hERG protect: hERG (human) protection from proarrhythmic block; Q12809; CHO-hERG, FluxOR thallium flux, dofetilide IC70 present; activation (rescue from dofetilide block), less the hit threshold, % at 10 µM; 0.51% of 310,000 active;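 active means activation above the mean of controls blocked by dofetilide plus 5 SD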;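 further: thallium influx through hERG after potassium depolarization seen as dye fluorescence rise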
KCNK9 inh: human KCNK9 channel inhibition; HEK293 KCNK9, FluxOR thallium flux fluorescence; active compounds read low; 1.2% of 310,000 active; B-score at 10 µM; AID 488922;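 active means ratio B-score over 3 SD below the library mean, with starting fluorescence within 5 SD of its mean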;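 further: negative B-score means less thallium flux so channel inhibition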
Target sequence (Q9NPC2 whole entry, looked up): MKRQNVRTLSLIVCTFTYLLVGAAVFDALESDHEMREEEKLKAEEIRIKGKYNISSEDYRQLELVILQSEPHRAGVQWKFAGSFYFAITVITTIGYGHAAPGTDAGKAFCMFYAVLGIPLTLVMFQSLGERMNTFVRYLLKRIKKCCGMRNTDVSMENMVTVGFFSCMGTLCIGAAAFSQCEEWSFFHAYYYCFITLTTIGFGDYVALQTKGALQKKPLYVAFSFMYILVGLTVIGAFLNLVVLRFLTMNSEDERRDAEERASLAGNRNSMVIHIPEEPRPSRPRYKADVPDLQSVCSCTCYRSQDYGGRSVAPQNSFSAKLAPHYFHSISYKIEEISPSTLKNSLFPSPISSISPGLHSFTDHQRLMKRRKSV
KCNQ1 block: inhibitors of human KCNQ1 potassium channel | P51787 | CHO-K1 KCNQ1, FluxOR thallium flux fluorescence; active compounds read high | B-score at 10 µM | 1.3% of 310,000 active;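 active means compounds whose thallium flux B-score, printed positive for inhibition, exceeds three library SD while starting fluorescence stays within three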;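 further: channel opened by potassium depolarization with thallium stimulus after 20 min compound exposure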
KCNQ1 pot: potentiators or activators of human KCNQ1 potassium channel. B-score at 10 µM. 0.35% of 310,000 active. CHO-K1 KCNQ1, thallium flux FluxOR fluorescence; active compounds read high. AID 2648;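 active means fluorescence ratio B-score, a plate-corrected score, at least three library SD, with initial intensity B-score within 5 SD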
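System: Stable KCNQ1 CHO-K1 line | Incubation: 90 min dye loading and 20 min compound exposure, both at room temperature | Measure: Ratio B score | Medium: Assay buffer for compound exposure, DMSO matched across wells | Compound dosing: Single-concentration screen | Probe or stimulus: K+/Tl+ depolarizing stimulus | Measured by: Kinetic FluxOR fluorescence, 10 s baseline plus 110 s post-stimulus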
KCNK9 inh conf: human KCNK9 inhibitor confirmation; shares compounds with KCNK9 inh; HEK293 KCNK9 cells, FluxOR thallium flux fluorescence; inhibition, % at 10 µM; 43% of 4,900 active; AID 492992;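 active means thallium signal inhibited by more than 5 SD of the compound-free buffer control wells, on both duplicate plates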;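 further: 0% = assay buffer control wells without compound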
Kir21 sel: tests whether KCNK9 modulators also affect mouse Kir2.1; shares compounds with KCNK9 inh; Kir2.1 cells, FluxOR thallium flux fluorescence; inhibition, % at 10 µM; 4% of 4,900 active;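 active means thallium signal drop more than 5 SD beyond the mean of the no-compound control wells, seen in both duplicate plates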;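 further: signal is fluorescence rise after thallium addition divided by baseline fluorescence; plate controls were assay buffer only for no effect and full block by chlorpromazine control for full effect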
KCNK9 uninduced: non-induced cell nonspecific activity of KCNK9 modulators | shares compounds with KCNK9 inh | non-induced KCNK9-HEK293, FluxOR thallium flux | inhibition, % at 10 µM | 40% of 4,900 active | AID 492997;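 active means thallium signal drop beyond 5 SD of the untreated control mean, on both duplicate plates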;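 further: plate controls were buffer only IC0 wells for no effect and SID17386958 at its maximal inhibitory level for full effect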
Active calls of the source: *.

What do the screens show for `Cc1cc(C)n(CCC(=O)N2CCCC(Nc3ccc(F)cc3)C2)n1` (centres undefined)?
KCNK3 inh: inactive; hERG protect: -3; KCNK9 inh: inactive; KCNQ1 block: inactive; KCNQ1 pot: inactive

What do the screens show for `O=S(=O)(c1cccs1)N1CCC2(CC1)OCCN2S(=O)(=O)c1ccccc1`?
KCNK3 inh: inactive; hERG protect: -7; KCNK9 inh: inactive; KCNQ1 block: inactive; KCNQ1 pot: inactive

Results for Cc1[nH]c2ccccc2c1CCN(Cc1cccs1)C(=S)Nc1ccccc1 ?
KCNK3 inh: inactive; hERG protect: -8; KCNK9 inh: -8.2*; KCNQ1 block: inactive; KCNQ1 pot: inactive; KCNK9 inh conf: 34%*; Kir21 sel: inactive; KCNK9 uninduced: 31%*

How did CCC1(c2ccccc2)NC(=O)N(CC(=O)N(CC(=O)Nc2ccccc2C(F)(F)F)Cc2ccco2)C1=O (centres undefined) do in these assays?
KCNK3 inh: inactive; hERG protect: -14; KCNK9 inh: inactive; KCNQ1 block: inactive; KCNQ1 pot: inactive

What do the screens show for `COc1cccc(CCc2nnc(N)s2)c1`?
KCNK3 inh: inactive; hERG protect: -5; KCNK9 inh: inactive; KCNQ1 block: inactive; KCNQ1 pot: inactive

What do the screens show for `O=C(c1ccco1)N1CCN(c2ncnc3scc(-c4cccs4)c23)CC1`?
KCNK3 inh: inactive; hERG protect: -11; KCNK9 inh: inactive; KCNQ1 block: inactive; KCNQ1 pot: inactive

What do the screens show for `O=C(O)/C=C\C(=O)Nc1ccc(N2CCN(c3ccc(Cl)c(Cl)c3)CC2)cc1`?
KCNK3 inh: inactive; hERG protect: -9; KCNK9 inh: inactive; KCNQ1 block: inactive; KCNQ1 pot: inactive; KCNK9 inh conf: inactive; Kir21 sel: inactive; KCNK9 uninduced: inactive

How did O=C1C=C(Nc2ccccc2O)c2ccccc2C1=O do in these assays?
KCNK3 inh: inactive; hERG protect: -3; KCNK9 inh: inactive; KCNQ1 block: inactive; KCNQ1 pot: inactive

How did COc1ccc(NCc2nc3ccccc3n2CCOc2ccc(C)cc2)cc1 do in these assays?
KCNK3 inh: inactive; hERG protect: 0; KCNK9 inh: -11*; KCNQ1 block: inactive; KCNQ1 pot: inactive; KCNK9 inh conf: 70%*; Kir21 sel: 48%*; KCNK9 uninduced: 52%*

Results for Cc1ccc(C(=O)COC(=O)CSc2cccc3cccnc23)c(C)c1 ?
KCNK3 inh: inactive; hERG protect: -8; KCNK9 inh: inactive; KCNQ1 block: inactive; KCNQ1 pot: inactive; KCNK9 inh conf: inactive; Kir21 sel: inactive; KCNK9 uninduced: inactive

Results for O=C(Nc1ccccc1)c1ccccc1OCC(O)CN1C(=O)c2ccccc2S1(=O)=O (centres undefined) ?
KCNK3 inh: inactive; hERG protect: -16; KCNK9 inh: inactive; KCNQ1 block: inactive; KCNQ1 pot: inactive

What do the screens show for `Cc1ccc(NC(=O)CCC(=O)NNC(=O)Nc2cccc(Cl)c2)c(C)c1`?
KCNK3 inh: inactive; hERG protect: -6; KCNK9 inh: inactive; KCNQ1 block: inactive; KCNQ1 pot: inactive

What do the screens show for `O=[N+]([O-])c1ccc(COc2cccc(CNc3ccc(Br)cc3)c2)cc1`?
KCNK3 inh: inactive; hERG protect: -16; KCNK9 inh: -10*; KCNQ1 block: inactive; KCNQ1 pot: inactive; KCNK9 inh conf: inactive; Kir21 sel: inactive; KCNK9 uninduced: 37%*

How did CSc1ccccc1OCc1cc(C(=O)N2CCN3CCCC3C2)no1 (centres undefined) do in these assays?
KCNK3 inh: inactive; hERG protect: -3; KCNK9 inh: inactive; KCNQ1 block: inactive; KCNQ1 pot: inactive

Results for Cc1cccc(CN2C(=O)[C@H]3Cc4c([nH]c5ccccc45)C(C)(C)N3C2=O)c1 ?
KCNK3 inh: inactive; hERG protect: -19; KCNK9 inh: inactive; KCNQ1 block: inactive; KCNQ1 pot: inactive; KCNK9 inh conf: inactive; Kir21 sel: inactive; KCNK9 uninduced: inactive

Results for CCCCOC(=O)c1ccc(N/C(=N\S(=O)(=O)c2ccccc2)c2ccccc2)cc1 ?
KCNK3 inh: inactive; hERG protect: -8; KCNK9 inh: -12*; KCNQ1 block: inactive; KCNQ1 pot: inactive; KCNK9 inh conf: 52%*; Kir21 sel: inactive; KCNK9 uninduced: 37%*

What do the screens show for `Cc1cccc(N2CCN(Cc3nc(-c4cccc(Oc5ccccc5)c4)oc3C)CC2)n1`?
KCNK3 inh: inactive; hERG protect: -17; KCNK9 inh: inactive; KCNQ1 block: inactive; KCNQ1 pot: inactive; KCNK9 inh conf: inactive; Kir21 sel: inactive; KCNK9 uninduced: inactive

How did COc1cc(/C=C/C(=O)OCC(=O)N2CCC(Cc3ccccc3)CC2)ccc1O do in these assays?
KCNK3 inh: inactive; hERG protect: -16; KCNK9 inh: inactive; KCNQ1 block: inactive; KCNQ1 pot: inactive; KCNK9 inh conf: inactive; Kir21 sel: inactive; KCNK9 uninduced: inactive

What do the screens show for `CC(C)NC(=O)C(c1ccc(F)cc1)N(Cc1ccco1)C(=O)CCC(=O)Nc1ccccn1` (centres undefined)?
KCNK3 inh: inactive; hERG protect: -3; KCNK9 inh: inactive; KCNQ1 block: inactive; KCNQ1 pot: inactive

How did CC(=O)Nc1cc2c(c(Cl)c1Cl)-c1ccccc1C2=O do in these assays?
KCNK3 inh: inactive

What do the screens show for `COc1cccc(OC)c1CN1CCCC(C(=O)c2ccccc2SC)C1` (centres undefined)?
KCNK3 inh: inactive; hERG protect: -24; KCNK9 inh: inactive; KCNQ1 block: inactive; KCNQ1 pot: inactive; KCNK9 inh conf: inactive; Kir21 sel: inactive; KCNK9 uninduced: inactive

Results for Nc1nonc1-n1nnc(C(=O)N/N=C/c2cccc(Cl)c2)c1-c1cccs1 ?
KCNK3 inh: inactive; hERG protect: 0; KCNK9 inh: inactive; KCNQ1 block: inactive; KCNQ1 pot: inactive

What do the screens show for `COc1cccc(C(=O)Nc2cccc(-c3nnc(-c4ccco4)o3)c2)c1`?
KCNK3 inh: inactive; hERG protect: -18; KCNK9 inh: inactive; KCNQ1 block: inactive; KCNQ1 pot: inactive

Results for CCCCCCCn1c2c(c(=N)c3ccccc31)CCC2 ?
KCNK3 inh: -11*; hERG protect: -31; KCNK9 inh: -10*; KCNQ1 block: inactive; KCNQ1 pot: inactive; KCNK9 inh conf: 47%*; Kir21 sel: 77%*; KCNK9 uninduced: inactive

How did C=CCNC(=S)Nc1sc2c(c1C(=O)OCC)CCN(C(=O)OCC)C2 do in these assays?
KCNK3 inh: inactive; hERG protect: -9; KCNK9 inh: inactive; KCNQ1 block: inactive; KCNQ1 pot: inactive
